High-throughput results as filed in PubChem.
TbMetRS inhib: Trypanosoma brucei MetRS inhibition; purified T. brucei MetRS, ATP depletion, Kinase-Glo luminescence; inhibition, % at 11.9 µM; actives 0.4% (n = 360,000);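 active means inhibition above a per-plate cutoff of the control wells' mean inhibition plus 3 SD, cut at about 5.5% in these data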;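 further: 0% = DMSO wells median and 100% = median of wells with control inhibitor compound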
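assay system = parasite MetRS enzyme | timing = 15 min preincubation, 2 h reaction, all 25 °C | evaluation = percent inhibition relative to median high and low control wells | medium = HEPES buffer containing pyrophosphatase, BSA, spermine, DTT | compound = single dose, 11.9 µM final nominal, 0.9% final DMSO | detection = Kinase-Glo luminescence, ATP depletion format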
CSN inh: blocks human CSN-mediated cullin deneddylation; actives 0.38% (n = 360,000); AID 651999; inhibition, % at 12.5 µM; Purified CSN, SCF-Nedd8-OG deneddylation, fluorescence polarization; Q92905;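 active means pattern-corrected inhibition above about 35%, with an unprinted fluorescence ratio check between 0.5 and 1.5, limit read from the data, passing the limit was not always enough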;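 further: 0% = enzyme with substrate and 100% = substrate without enzyme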
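Assay system: purified human Csn5 enzyme expressed in HEK293T cells; measure: % inhibition; also added: SCFSkp2-Nedd8OG substrate at 10 nM final; technique: fluorescence polarization; times: reaction 90 min, room temperature; medium: Tris buffer pH 7.5, NaCl, DTT, Tween-20, trehalose, ovalbumin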
IDE inh: inhibitors of human insulin-degrading enzyme in cells; HEK cells, FAbetaB cleavage, fluorescence polarization; inhibition, % at 5.59 µM; actives 0.41% (n = 320,000); AID 434962;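 active means percent inhibition above the average of all tested compounds plus 3 SD, set per screening campaign, cut at about 16% in these data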;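 further: IDE supplied by intact live HEK cells; FP after avidin binding of uncleaved biotin substrate so inhibition keeps polarization high; 0% = DMSO wells and 100% = 60 µM reference IDE inhibitor Ii1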
Target sequence (P14735 whole entry, looked up): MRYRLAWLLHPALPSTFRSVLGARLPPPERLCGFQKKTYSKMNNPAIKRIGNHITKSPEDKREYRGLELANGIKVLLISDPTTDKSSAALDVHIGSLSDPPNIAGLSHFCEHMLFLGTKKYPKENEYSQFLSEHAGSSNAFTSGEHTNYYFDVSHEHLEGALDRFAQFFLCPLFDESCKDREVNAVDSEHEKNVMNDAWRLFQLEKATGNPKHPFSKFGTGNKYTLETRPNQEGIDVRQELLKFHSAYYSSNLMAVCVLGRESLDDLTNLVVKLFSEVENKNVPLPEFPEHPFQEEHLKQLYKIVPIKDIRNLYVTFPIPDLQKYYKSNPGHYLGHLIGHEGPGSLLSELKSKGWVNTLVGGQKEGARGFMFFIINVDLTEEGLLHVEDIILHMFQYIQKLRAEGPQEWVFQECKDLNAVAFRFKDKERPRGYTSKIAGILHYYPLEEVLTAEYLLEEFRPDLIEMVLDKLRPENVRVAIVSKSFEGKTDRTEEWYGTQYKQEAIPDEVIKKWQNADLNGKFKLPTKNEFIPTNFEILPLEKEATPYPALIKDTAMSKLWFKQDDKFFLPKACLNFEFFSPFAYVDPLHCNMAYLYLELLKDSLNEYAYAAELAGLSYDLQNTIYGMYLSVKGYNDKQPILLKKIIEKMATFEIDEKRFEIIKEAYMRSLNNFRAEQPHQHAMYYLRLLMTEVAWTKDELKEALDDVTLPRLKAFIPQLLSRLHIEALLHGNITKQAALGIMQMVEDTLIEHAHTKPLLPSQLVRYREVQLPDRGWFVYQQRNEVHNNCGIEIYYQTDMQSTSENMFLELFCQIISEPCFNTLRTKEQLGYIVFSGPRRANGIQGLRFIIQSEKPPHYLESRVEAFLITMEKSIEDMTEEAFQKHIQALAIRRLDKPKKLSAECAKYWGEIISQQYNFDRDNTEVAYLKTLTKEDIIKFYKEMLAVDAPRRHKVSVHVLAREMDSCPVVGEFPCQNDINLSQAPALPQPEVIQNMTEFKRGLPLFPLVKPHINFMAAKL
TPT1 inhibitor: inhibitors of Candida albicans tRNA 2'-phosphotransferase TPT1; inhibition, % at 5 µM; AID 1962; recombinant caTPT1, FP RNA substrate dephosphorylation; actives 0.81% (n = 300,000);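 active means inhibition above the mean of all tested compounds plus 3 SD, set per screening campaign, cut at about 24% in these data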;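 further: plate controls were DMSO alone for no effect and ferristatin control at 100 nM for full effect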
IDE cell activ: boosts human insulin-degrading enzyme activity in HEK cells; P14735; FAbeta-B cleavage, fluorescence polarization; 0% vehicle, 100% cell-free pure enzyme wells; activation, % at 5.96 µM; actives 0.073% (n = 340,000); AID 493087;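 active means activation above the mean of all tested compounds plus 3 SD, set per screening campaign, cut at about 17% in these data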
HNF4A DNA FP: change in binding of human HNF4 alpha to DNA | P41235 | HNF4a-FITC DNA binding, fluorescence polarization, 1 h | activity change, % at 10 µM | actives 0.3% (n = 360,000); in the data active means activity change above about 30%, passing the limit was not always enough
* hit, by the source's call; / = not tested or not shown. Hits are enriched below; roughly 1.7% of the tested compounds scored in any of these assays.

SMILES	TbMetRS inhib	CSN inh	IDE inh	TPT1 inhibitor	IDE cell activ	HNF4A DNA FP
C#CCOCCOCCOCCNc1nc(N2CCN(C(=O)CCCCCCCCCCNC(=O)Cn3cc(C[C@@H](C)O)nn3)CC2)nc(N2CCN(C(=O)CCCCCCCCCCNC(=O)[C@H](CCCCN)n3cc(C[C@@H](C)CC)nn3)CC2)n1	0	87*	-4	2	30*	140
Cc1ccc(S(=O)(=O)N2C[C@H]3[C@H]4C(=O)N(C5CCCCC5)C(=O)[C@H]4CC(=O)[C@H]3[C@@H]2c2ccccc2Cl)cc1	0	36*	/	/	/	0
CC1CCCCCCC1OC(=O)c1ccccc1C(=O)O (stereo not given)	0	-4	/	/	2	1
COc1ccc2cc(C(=O)Nc3ccc(F)cc3)sc(=O)c2c1OC	0	41*	-1	-5	0	-1
Cc1noc(C)c1COc1ccc(C(=O)OCC(=O)N2CC3(C)CC2CC(C)(C)C3)cc1 (stereo not given)	0	37*	0	-5	-1	1
CC(O)(c1ccc(F)c(F)c1)c1nc(-c2cccc(C#N)c2)cs1 (stereo not given)	0	-1	/	/	/	-3
COc1ccc(-c2c(C#N)c(N)nc3sc(C(=O)c4ccc(C)cc4)c(N)c23)cc1	0	15	4	8	-7	75*
C1CCCCCC(=NNc2nn[nH]n2)CCCCC1	-1	3	1	1	34*	4
Nc1nc(SCC(=O)NCC2CCCO2)[nH]c(=O)c1NC(=O)c1ccco1 (stereo not given)	0	46*	0	-1	3	3
O=C1CC(SCCc2nc3ccccc3[nH]2)C(=O)N1c1ccc(Cl)cc1 (stereo not given)	21*	0	4	0	6	-1
COC(=O)c1ccccc1-c1c2ccc(=N)cc-2oc2cc(N)ccc12	0	-73	-3	/	39*	-96
Oc1cc(Br)ccc1C=Nc1ccc(N2CCCCC2)cc1	0	-2	-2	0	2	37*
COc1cc(CCC(=O)NCc2ccc3c(c2)OCO3)cc(OC)c1OC	0	-1	3	0	0	1
CN1/C(=C\C=Nc2ccc3ccccc3c2)C(C)(C)c2ccccc21	0	15	2	49*	-3	30
O=C(c1cc(=O)[nH]c2ccccc12)N1CC=C(c2ccccc2)CC1	0	3	9	-2	2	-9
O=C1c2cccc3c(O)ccc(c23)C(=O)N1Cc1ccco1	-1	-73	/	/	30*	-99
C/C(=N\O)C(C)(C)Nc1ccccc1F	0	0	4	2	2	3
O=C(NCc1ccccc1Cl)c1ccc2sc([C@H]3C[C@H](O)[C@@H](CO)O3)nc2c1	0	1	/	/	/	3
CN1CCS/C1=C\C=C1/SC(=S)N(CC(=O)O)C1=O	0	-71	/	/	-101	154
CCOC(=O)c1ccc(NC(=O)c2ccccc2N(C)S(=O)(=O)c2ccccc2)cc1	0	1	2	0	-4	-3
CCCCCc1nnc(NC(=O)C2CCCO2)s1 (stereo not given)	0	1	1	0	36*	-1
COc1ccc(C(=O)Nc2ccc(NC(=O)Cc3ccccc3)cn2)cc1	0	0	4	-4	0	-34
O=S(=O)(c1ccc(Cl)cc1)N1CCc2ccccc21	0	54*	3	0	2	93*
CC(Oc1ccccc1)C(=O)Nc1cccc(-c2nc3ccccc3[nH]2)c1 (stereo not given)	38*	-5	3	-1	-2	3
O=C1NN(c2ccc(Cl)c(Cl)c2)C(=O)/C1=C/c1ccc(-c2ccccc2C(=O)O)o1	-2	8	/	/	2	-14
SMILES	TbMetRS inhib	CSN inh	IDE inh	TPT1 inhibitor	IDE cell activ	HNF4A DNA FP
O=C(CCl)NCCN1C(=O)S/C(=C\c2cccnc2)C1=O	-1	62*	0	1	0	12
CCOC(=O)c1c(/N=C/c2ccc(OC)cc2O)sc2c1CCN(C)C2	0	5	2	-4	6	7
O=C(Nc1ccccc1N1CCCC1)c1ccccc1F	0	0	10	-2	1	38*
O=C(O)CSc1ncnc2scc(-c3ccccc3)c12	0	1	4	1	0	5
COc1ccc(NC(=O)CSc2nc3sc4c(c3c(=O)n2-c2ccc(OC)cc2)CCN(C)C4)cc1	0	98*	-1	2	-3	6
Cc1noc(C)c1S(=O)(=O)Nc1ccc2c(c1)CC(=O)N([C@H](C)CO)C[C@H](C)[C@@H](CN(C)CC1CC1)O2	0	-4	-1	/	-2	2
CCCOc1ncnc2c1[nH]c1ccccc12	0	-2	15	0	-21	1
Clc1ccccc1Cn1c(/C=C/c2ccco2)nc2ccccc21	-1	36*	10	16	-2	18
O=C(NC(Cc1ccccc1)C(=O)N1CCN(c2ccc(F)cc2)CC1)c1ccccc1 (stereo not given)	0	-3	/	/	/	-1
CC(=O)Nc1ccc(CN2CCc3c([nH]c4ccccc34)C2C(C)(C)C)cc1 (stereo not given)	0	2	6	0	3	0
CN(Cc1cn[nH]c1-c1cc2ccccc2o1)CC1CCOCC1	0	0	-5	2	0	2
Cc1noc(/C=C/c2ccc(-c3ccccc3Cl)o2)c1[N+](=O)[O-]	1	59	5	138*	-11	23
COCc1cc(=O)[nH]c(/N=C(\N)Nc2cccc(Cl)c2)n1	-1	-7	5	1	/	4
COc1cc([N+](=O)[O-])ccc1NC(=O)CCCOc1cc(C)ccc1C	1	-6	7	-1	-1	-1
COc1cc(/C=C2\SC(=S)N(N3CCOCC3)C2=O)ccc1O	1	8	19*	15	-30	-10
COc1cccc(N2CCN(C(=O)c3ccc(OC)c(S(=O)(=O)NC4CC4)c3)CC2)c1	0	-2	/	/	/	-4
COc1ccc(OCC(=O)Nc2cc(-c3nn4c(C)nnc4s3)ccc2C)cc1	2	11	1	1	1	42*
COc1ccc(C(=O)/C=C/Nc2ccc([N+](=O)[O-])cc2C)cc1OC	-1	46*	0	12	-2	37*
CCc1nnc(NC(=O)CSc2nc3ccccc3s2)s1	-1	2	0	-2	6	1
